Compounds with a hit are over-represented: about 2.6% of the library has one in this group of screens.
AHR act: human AHR activation; activation, % at 5 µM; AHR-responsive luciferase reporter cells, luminescence; AID 2796; hit rate 2.5% among 320,000; in the data active = activation above about 47%
procasp3 activ: activators of human procaspase-3 | recombinant procaspase-3 D3A, Ac-DEVD-pNA absorbance 405 nm | AID 463141 | activation, % at 8.5 µM | hit rate 0.11% among 330,000 | P42574;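 active = activation above the mean of all tested compounds plus 3 SD, cut at about 21% in these data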
Target sequence (P42574 whole entry D9A/D28A/D175A): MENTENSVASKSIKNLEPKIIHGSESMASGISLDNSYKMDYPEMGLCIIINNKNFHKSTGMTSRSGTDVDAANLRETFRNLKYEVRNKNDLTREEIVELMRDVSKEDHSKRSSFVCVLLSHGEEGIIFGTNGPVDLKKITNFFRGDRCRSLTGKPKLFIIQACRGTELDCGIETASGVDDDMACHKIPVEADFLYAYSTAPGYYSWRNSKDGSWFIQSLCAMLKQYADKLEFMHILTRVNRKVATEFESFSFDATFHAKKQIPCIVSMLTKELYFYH
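Assay system – Procaspase-3 D3A mutant · Benchmarks – DMSO low control, extra-enzyme high control · Technique – 405 nm absorbance of p-nitroaniline, reads at 0 and 120 min · Doses – 8.5 µM nominal · Measure – % activation between DMSO and enzyme-spiked controls · Also added – Ac-DEVD-pNA chromogenic peptide substrate · Schedule – 1 h compound preincubation, 2 h substrate hydrolysis at 25 °C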
proCasp7 act: activates human procaspase-7, counter-screen for procaspase-3 activators. hit rate 0.093% among 330,000. activation, % at 8.5 µM. recombinant procaspase-7, Ac-DEVD-pNA absorbance 405 nm; D23A/D198A/D206A triple mutant, cannot self-cleave; scale: DMSO 0, 5 µM enzyme 100. P55210. AID 463210;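 active = percent activation above the screen-wide mean plus 3 SD, cut at about 25% in these data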
Target sequence (P55210 whole entry D23A/D198A/D206A): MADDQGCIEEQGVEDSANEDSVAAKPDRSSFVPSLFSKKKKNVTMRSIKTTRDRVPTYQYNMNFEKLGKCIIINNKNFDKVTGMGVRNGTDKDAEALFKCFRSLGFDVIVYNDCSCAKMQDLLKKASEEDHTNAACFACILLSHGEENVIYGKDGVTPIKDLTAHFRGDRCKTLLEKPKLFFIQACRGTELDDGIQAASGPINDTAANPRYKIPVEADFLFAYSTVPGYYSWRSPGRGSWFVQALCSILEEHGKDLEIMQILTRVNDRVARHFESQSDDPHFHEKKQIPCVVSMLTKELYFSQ
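System: Uncleavable procaspase-7 mutant enzyme; Amount: 2 µM procaspase-7 mutant as dispensed; Schedule: 1 h compound preincubation, 2 h substrate cleavage, 25 °C; Measured by: 405 nm absorbance of p-nitroaniline; Evaluation: percent activation from buffer-corrected 0–120 min absorbance change; Control set: low DMSO alone, high DMSO plus 5 µM PC-7.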
PolyA inh: yeast polyadenylation inhibition; S. cerevisiae SKY197-pL101 polyadenylation reporter, beta-gal luminescence; efflux-impaired pdr1/pdr3 knockout yeast; score 100 = 6 SD above DMSO; activity score, % at 12 µM; hit rate 0.02% among 300,000; AID 1875;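 active = lowest replicate activity score at least 50, where 100 means six control SD above control mean; inconclusive = lowest score under 50 but half or more replicates reach 50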;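 note: yeast exposed to compound for 9 h at 30 °C; higher score means more reporter readthrough which indicates perturbed polyadenylation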
Of the large screens only hits and unclear results are named; the others gave an inactive call.

Cc1ccccc1C(=O)O[C@H]1[C@H](Cc2ccccc2)NS(=O)(=O)[C@H]2CC3C=C[C@]12O3	none (no result: PolyA inh)
O=C(NCc1ccccc1Cl)c1cc2c(s1)CS(=O)(=O)C2	none
COc1nccc(-c2ccc(F)cc2)c1C#N	none
CCNC(=S)N/N=C(\C)c1cc2ccccc2o1	none
CCC1CCCCN1C(=O)CCc1nnc(C2CCCCC2)o1 (stereo not drawn)	none
CCC(CC)c1nnc(NC(=O)c2cccc(S(=O)(=O)N3CCOCC3)c2)s1	none (no result: PolyA inh)
CC(=O)Nc1cccc(C(=O)N2CCC(n3nccc3NC(=O)CC(C)C)CC2)c1	none
CC(C)(C)c1ccc(-c2nnc(N)s2)cc1	AHR act 63
O=C(O)CSc1nnc(NC(=O)c2ccc3c(c2)OCO3)s1	none
Cc1cc(N/C=C\c2nnnn2-c2ccccc2)no1	AHR act 69
CCOc1ccc(NC(=O)CSc2nc3ccsc3c(=O)n2CCC(=O)O)cc1	none
COc1cc2c(cc1OC)CN(CC(=O)Nc1ccccc1C#N)CC2	AHR act 50.1
COc1ccccc1/C=N/NC(=O)c1ccccc1Cl	none
CC(=O)C1=C(O)C(=O)N(c2nccs2)C1c1ccc(F)cc1 (stereo not drawn)	none
O=C(Nc1nc2ccccc2[nH]1)c1ccc([N+](=O)[O-])cc1	none
CN(C)c1cccc(C(=O)Nc2nnc(Cc3ccccc3)s2)c1	AHR act 54
O=C(/C=C/c1ccccc1O)c1ccc(Cl)cc1	AHR act 66.0
COc1cccc(C(=O)Nc2nc3ccccc3[nH]2)c1	none
COc1ccc(C)cc1NC(=O)COC(=O)c1ccc2c(c1)OCO2	none (no result: PolyA inh)
Cc1cc(O)c(C(=O)Nc2cccc(Cl)c2)c(=O)n1C	none
CCn1c(CNc2ccc(Cl)cc2)nnc1SCc1ccc(C)cc1	AHR act 50
COc1ccccc1C1Nc2cccc3cccc(c23)N1	AHR act 60.3
Cc1cccc(/C=N\NC(=O)c2ccc(Cl)cc2)c1O	none
COc1cccc(C(=O)Nc2ccc3[nH]ncc3c2)c1	AHR act 52
O=C(C1=NN[C@@H]2C(=O)N(c3cccc(F)c3)C(=O)[C@H]12)c1ccc2ccccc2n1	AHR act 98.7
Cc1ccccc1-c1nnc(SCC(=O)N(C)C2CCS(=O)(=O)C2)n1C (stereo not drawn)	none (no result: PolyA inh)
Cn1c(=O)n(/N=C/c2ccccc2)c2ccccc21	AHR act 62
O=C(Cn1cnc2c(OCc3ccccc3)ncnc21)NCC1CCCO1 (stereo not drawn)	none (no result: PolyA inh)
COc1ccc(CC(=O)OCC(=O)N(C)C2CCS(=O)(=O)C2)cc1OC (stereo not drawn)	none
CC(=O)C(Cc1ccccc1)NC(=O)CN1c2cccc3cccc(c23)S1(=O)=O (stereo not drawn)	none (no result: PolyA inh)
O=C(COC(=O)/C=C/c1cccs1)NC(c1ccccc1)c1ccccc1	PolyA inh 150
Nc1[nH]c(N=NC(=O)c2ccc(F)cc2)c2ccccc12	none
O=c1cc(C(F)(F)F)[nH]c(=S)n1-c1ccccc1	none
O=[N+]([O-])c1ccc(O)c(Nc2ncnc3ccc(Br)cc23)c1	AHR act 75
NS(=O)(=O)c1ccc(C(=O)Nc2ccc(-c3nc4cccnc4s3)cc2)cc1	AHR act 57.3
CC1(CCc2ccccc2)NC(=S)N(c2ccc(Cl)cc2)N1 (stereo not drawn)	AHR act 55, PolyA inh inconclusive
O=C(CSc1nc2ccccc2[nH]1)NC(=O)NCc1ccco1	none
CC(=O)NCc1ccc(-c2csc(-c3cccs3)n2)cc1	none
CCOc1ccc(C(=O)Nc2nnc(C(C)C)s2)cc1OCC	AHR act 59
CC(=O)c1ccc(S(=O)(=O)N2CCN(CC(=O)Nc3ccccc3C(=O)NC3CC3)CC2)cc1	none (no result: PolyA inh)
Cc1ccc(-c2nn3c(C)nnc3s2)cc1NC(=O)C(C)C	none
NNC(=O)c1cn2ccccc2n1	none
CC(=O)Oc1cc2c(C(=O)NCc3ccncc3)c(C)oc2c2ccccc12	AHR act 51.8
O=C(NCCN1CCOCC1)c1cc(-c2cccs2)on1	AHR act 62 (no result: PolyA inh)
Cc1cccc(NC(=O)COc2ccccc2C(=O)NC(C)c2ccccc2)c1 (stereo not drawn)	none
Cc1cc(C)nc(N/N=C/c2sccc2C)n1	none
O=Cc1ccccc1-c1cn(CN2C(=O)c3ccccc3C2=O)nn1	none
C=CCc1cc(C)ccc1OCCOCCn1ccnc1	AHR act 55
Cc1nn(-c2ccc(Cl)cc2)c(=O)c2c(C)noc12	AHR act 78
CCCc1ccc(OCc2ccc(C(=O)N/N=C/c3cccnc3)o2)cc1	none (no result: AHR act, procasp3 activ, proCasp7 act)
Cc1ccc2nc(SC(C)C(=O)N3CCCC3)[nH]c2c1 (stereo not drawn)	AHR act 73.1
CCn1c(C)cc(/C=C2\NC(=O)N(Cc3ccccc3)C2=O)c1C	AHR act 70
COc1ccccc1-n1c(SC(C)C(=O)NCC2CCCO2)nc2cc(Cl)ccc2c1=O (stereo not drawn)	AHR act 58.7
Cc1cc(O)ccc1NC(=S)NC(=O)c1cncc(Br)c1	AHR act 60
C/C(=N\NC(=S)Nc1cccc(C)c1)c1cc2ccccc2o1	AHR act 49
COc1cc(NC(=O)c2cc(C(C)C)on2)c(OC)cc1Cl	AHR act 74.3
CNC(=O)/C(C#N)=C/c1c(N2CCCCCC2)nc2ccccn2c1=O	none
Cc1c(Cl)cccc1Nc1nc(NCCO)c2ccccc2n1	AHR act 57
CN(CCC1CCOCC1)C(=O)C1CCC(=O)N(CCc2cccc(F)c2)C1 (stereo not drawn)	none
S=c1[nH]ncn1/N=C/c1ccccc1	none
COC(=O)Cc1[nH]nc2c1C(c1c[nH]c3ccccc13)C(C#N)=C(N)O2 (stereo not drawn)	none
COc1ccccc1NC(=O)Nc1cnccn1	none
O=C1CN(C(=O)c2ccc(Br)o2)C(c2ccccc2)c2cc(Cl)ccc2N1 (stereo not drawn)	AHR act 65.8
Cc1ccc(CONC(=O)c2ccc(Cl)cc2)cc1	AHR act 73 (no result: PolyA inh)
Cn1nc(C(=O)NNC(=O)c2ccc(Cl)c(S(N)(=O)=O)c2)c2ccccc2c1=O	none (no result: PolyA inh)
FC(F)(F)c1ccc(C2NCCc3sccc32)cc1 (stereo not drawn)	AHR act 64.8
Cn1c(N=NC(=O)c2ccccc2)c(O)c2ccccc21	AHR act 96
O=C(c1cnn(C(=O)c2cccc(S(=O)(=O)N3CCOCC3)c2)c1)c1ccccc1O	none
Cc1ccc(C(OC(=O)c2ccco2)C(=O)NC(C)(C)C)cc1 (stereo not drawn)	none

Screening results from PubChem BioAssay.
